Results: paper PMC3954597 (Biochemistry, 2014)

Legend:
Assay type in all cases: biochemical
PTPRA = PTPRA (Homo sapiens, UniProt P18433); assay: PTP assay, PTPRA
In short: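 His-tagged PTPRA catalytic domain (aa 224–802), expressed in E. coli. Dephosphorylation was followed continuously at 282 nm (Δε = 1102 M−1 cm−1). Initial rates were fitted to Michaelis-Menten or V = kcat[E][S]/KM, or full progress curves were fitted to depletion.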

TCPTP = target: T1, TCPTP (Homo sapiens, UniProt P17706); assay: PTP assay, TCPTP
T1 sequence (P17706 1-314): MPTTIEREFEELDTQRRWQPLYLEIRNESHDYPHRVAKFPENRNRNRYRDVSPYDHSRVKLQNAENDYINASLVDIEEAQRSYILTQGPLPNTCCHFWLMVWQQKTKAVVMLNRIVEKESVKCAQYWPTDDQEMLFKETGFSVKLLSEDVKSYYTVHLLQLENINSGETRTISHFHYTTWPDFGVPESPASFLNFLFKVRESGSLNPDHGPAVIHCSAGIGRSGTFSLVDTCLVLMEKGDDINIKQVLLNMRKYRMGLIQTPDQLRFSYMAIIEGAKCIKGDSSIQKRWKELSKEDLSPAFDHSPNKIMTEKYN

PTP1B = target: T2, PTP1B (Homo sapiens, UniProt P18031); assay: PTP assay, wild-type PTP1B; conditions: for kcat/KM x10^6: WT catalytic domain aa 1–321, 100 mM HEPES pH 7.4, monitored at 282 nm
T2 sequence (P18031 1-321): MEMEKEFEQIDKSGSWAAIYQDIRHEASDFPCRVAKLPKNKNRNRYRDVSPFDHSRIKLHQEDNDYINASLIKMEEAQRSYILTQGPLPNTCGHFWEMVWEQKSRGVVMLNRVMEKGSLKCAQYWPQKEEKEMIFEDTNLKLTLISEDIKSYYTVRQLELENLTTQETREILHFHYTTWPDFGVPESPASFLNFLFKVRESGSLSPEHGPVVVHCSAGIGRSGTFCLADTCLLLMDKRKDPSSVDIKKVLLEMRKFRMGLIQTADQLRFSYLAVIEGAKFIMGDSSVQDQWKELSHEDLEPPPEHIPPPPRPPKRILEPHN
In short: (§1)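 E. coli-expressed catalytic domains were used: wild-type, R24M or R47E PTP1B (aa 1–321), and SHP-1 (aa 205–595). Reactions started with PTP (0.5–20000 nM final) and dephosphorylation was monitored continuously at 282 nm. kcat, KM and kcat/KM came from initial-rate fits (Michaelis–Menten, or V = kcat[E][S]/KM when KM >> [S]) or from fits of progress curves.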

PTPRC = target: T3, PTPRC (Homo sapiens, UniProt P08575); assay: PTP assay, PTPRC; conditions: for Km / kcat / kcat/KM x10^6: catalytic domain, 100 mM HEPES pH 7.4, monitored at 282 nm
T3 sequence (P08575 620-1236): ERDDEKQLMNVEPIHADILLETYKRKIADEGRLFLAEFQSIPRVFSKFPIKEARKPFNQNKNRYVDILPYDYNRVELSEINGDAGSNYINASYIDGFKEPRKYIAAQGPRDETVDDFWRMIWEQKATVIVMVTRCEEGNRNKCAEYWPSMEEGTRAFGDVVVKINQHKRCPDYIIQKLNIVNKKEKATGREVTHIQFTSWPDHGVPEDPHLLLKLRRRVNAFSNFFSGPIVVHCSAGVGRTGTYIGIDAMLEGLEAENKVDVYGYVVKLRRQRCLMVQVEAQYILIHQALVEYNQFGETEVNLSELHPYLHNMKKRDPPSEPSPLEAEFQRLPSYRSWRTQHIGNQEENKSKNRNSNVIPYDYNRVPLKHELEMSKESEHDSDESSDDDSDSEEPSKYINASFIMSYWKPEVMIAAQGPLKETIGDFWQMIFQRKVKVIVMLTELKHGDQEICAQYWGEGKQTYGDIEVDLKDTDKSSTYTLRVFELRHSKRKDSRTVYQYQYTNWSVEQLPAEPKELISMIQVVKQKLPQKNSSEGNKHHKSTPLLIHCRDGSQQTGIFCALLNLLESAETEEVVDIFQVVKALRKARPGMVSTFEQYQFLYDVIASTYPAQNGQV
In short: (§2)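 His-tagged catalytic domains were made in E. coli: PTPD2 aa 876–1187 and PTPRC aa 620–1236 with N-terminal tags, PTPD1 aa 875–1174 and SHP-2 aa 199–593 with C-terminal tags. Enzyme was added at 0.5–20000 nM final. A282 (Δε 1102 M−1 cm−1) was followed. Constants came from Michaelis–Menten fits of initial rates (<60 s), or from fits of progress curves run to substrate depletion.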

PTPRB = PTPRB (Homo sapiens, UniProt P23467); assay: PTP assay, PTPRB; conditions: for Km / kcat / kcat/KM x10^6: catalytic domain, 100 mM HEPES pH 7.4, monitored at 282 nm
PTP-PEST = target: T4, PTP-PEST (Homo sapiens, UniProt Q05209); assay: PTP assay with pY peptide substrates, PTP-PEST; conditions: for Km / kcat / kcat/KM x10^6: catalytic domain, 100 mM HEPES pH 7.4, monitored at 282 nm
T4 sequence (Q05209 5-300): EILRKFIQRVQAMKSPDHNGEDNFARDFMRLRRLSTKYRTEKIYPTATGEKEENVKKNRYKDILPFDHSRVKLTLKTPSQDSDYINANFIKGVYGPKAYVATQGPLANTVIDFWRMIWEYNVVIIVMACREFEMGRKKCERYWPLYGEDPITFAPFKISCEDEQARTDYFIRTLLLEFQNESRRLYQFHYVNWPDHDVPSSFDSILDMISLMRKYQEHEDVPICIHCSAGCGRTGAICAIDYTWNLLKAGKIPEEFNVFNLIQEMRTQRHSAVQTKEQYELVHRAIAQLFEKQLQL

SHP-1 = SHP-1 (Homo sapiens, UniProt P29350); assay: PTP assay, SHP-1; conditions: catalytic domain; 100 mM HEPES pH 7.4; monitored at 282 nm
In short: as §1

SHP-2 = target: T5, SHP-2 (Homo sapiens, UniProt Q06124); assay: PTP assay, SHP-2; conditions: catalytic domain; 100 mM HEPES pH 7.4; monitored at 282 nm
T5 sequence (Q06124 199-593): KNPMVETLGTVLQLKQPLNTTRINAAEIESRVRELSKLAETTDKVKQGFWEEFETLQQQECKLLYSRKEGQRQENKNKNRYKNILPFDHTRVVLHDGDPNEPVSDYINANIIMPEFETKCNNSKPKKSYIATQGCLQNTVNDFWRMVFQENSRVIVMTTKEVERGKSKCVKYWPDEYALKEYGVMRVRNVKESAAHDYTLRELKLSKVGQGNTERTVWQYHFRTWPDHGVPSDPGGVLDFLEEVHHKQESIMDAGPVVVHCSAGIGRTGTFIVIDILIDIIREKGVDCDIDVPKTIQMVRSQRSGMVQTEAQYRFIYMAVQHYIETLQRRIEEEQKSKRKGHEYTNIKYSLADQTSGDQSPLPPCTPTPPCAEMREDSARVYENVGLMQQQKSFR
In short: as §2

[1] = catalytic domain, 100 mM HEPES pH 7.4, monitored at 282 nm
[2] = kcat/KM of neutral peptide over basic Ac-YRKRFpYRYKF-NH2
[3] = kcat/KM of acidic peptide over basic Ac-YRKRFpYRYKF-NH2
[4] = kcat/KM of acidic peptide over neutral Ac-SASASpYSASA-NH2

Chain of PTPRB (P23467 1686-1971): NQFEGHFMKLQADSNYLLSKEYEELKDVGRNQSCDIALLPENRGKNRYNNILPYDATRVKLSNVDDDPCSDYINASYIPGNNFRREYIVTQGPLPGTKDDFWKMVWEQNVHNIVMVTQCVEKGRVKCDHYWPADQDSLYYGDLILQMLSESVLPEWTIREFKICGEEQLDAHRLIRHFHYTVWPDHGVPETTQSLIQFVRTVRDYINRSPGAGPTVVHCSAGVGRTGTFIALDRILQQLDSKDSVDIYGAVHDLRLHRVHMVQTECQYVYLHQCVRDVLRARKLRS
Chain of SHP-1 (P29350 205-595): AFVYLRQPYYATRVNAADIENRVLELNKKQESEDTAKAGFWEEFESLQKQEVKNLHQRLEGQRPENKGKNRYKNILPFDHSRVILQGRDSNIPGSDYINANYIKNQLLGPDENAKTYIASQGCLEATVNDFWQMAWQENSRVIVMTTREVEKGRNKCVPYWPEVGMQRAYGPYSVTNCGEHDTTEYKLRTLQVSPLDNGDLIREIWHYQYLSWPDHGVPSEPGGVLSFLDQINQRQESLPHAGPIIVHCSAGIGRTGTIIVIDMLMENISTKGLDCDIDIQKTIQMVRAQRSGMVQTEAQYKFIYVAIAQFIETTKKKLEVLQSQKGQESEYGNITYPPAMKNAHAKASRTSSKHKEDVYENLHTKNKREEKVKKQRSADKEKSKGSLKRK

Q: Which “kcat/KM x10^6” value (PTPRA; [1]) does the source give for Ac-SASASpYSASA-NH2 here?
A: 0.023 x10^6 M^−1 s^−1

Q: And the “Neutral/Basic ratio of kcat/KM values” (PTPRA; [2])?
A: 0.5

Q: And the Km (TCPTP; [1])?
A: 10 ± 1 µM

Q: And the kcat (TCPTP; [1])?
A: 17 ± 2 s⁻¹

Q: What about the “kcat/KM x10^6” value (TCPTP; [1]) of the same substance?
A: 1.7 x10^6 M^−1 s^−1

Q: What about the “Neutral/Basic ratio of kcat/KM values” (TCPTP; [2]) of the same substance?
A: 53

Q: What about the “kcat/KM x 10^7” value (PTP1B; WT PTP1B aa 1–321, pH 7.4) of the same substance?
A: 0.23 x 10^7 M^−1 s^−1

Q: And the “kcat/KM x10^6” value (PTP1B)?
A: 2.3 x10^6 M^−1 s^−1

Q: And the “Neutral/Basic ratio of kcat/KM values” (PTP1B; [2])?
A: 61

Q: And the Km (PTPRC)?
A: 170 ± 20 µM

Q: What about the kcat (PTPRC) of the same substance?
A: 340 ± 50 s⁻¹

Q: What about the “kcat/KM x10^6” value (PTPRC) of the same substance?
A: 2.0 x10^6 M^−1 s^−1

Q: What about the “Neutral/Basic ratio of kcat/KM values” (PTPRC; [2]) of the same substance?
A: 41

Q: And the Km (PTPRB)?
A: 26 ± 1 µM

Q: What about the kcat (PTPRB) of the same substance?
A: 56 ± 2 s⁻¹

Q: And the “kcat/KM x10^6” value (PTPRB)?
A: 2.2 x10^6 M^−1 s^−1

Q: And the “Neutral/Basic ratio of kcat/KM values” (PTPRB; [2])?
A: 77

Q: What about the Km (PTP-PEST) of the same substance?
A: 800 ± 10 µM

Q: What about the kcat (PTP-PEST) of the same substance?
A: 160 ± 2 s⁻¹

Q: And the “kcat/KM x10^6” value (PTP-PEST)?
A: 0.20 x10^6 M^−1 s^−1

Q: How did the Km (PTPRA; [1]) turn out when Ac-YDEDFpYDYEF-NH2 was run?
A: 260 ± 30 µM

Q: And the kcat (PTPRA; [1])?
A: 19 ± 0.6 s⁻¹

Q: What about the “kcat/KM x10^6” value (PTPRA; [1]) of the same substance?
A: 0.075 x10^6 M^−1 s^−1

Q: And the “Acidic/Basic ratio of kcat/KM values” (PTPRA; [3])?
A: 2

Q: And the “Acidic/Neutral ratio of kcat/KM values” (PTPRA; [4])?
A: 3

Q: What about the “kcat/KM x10^6” value (PTP1B) of the same substance?
A: 55 x10^6 M^−1 s^−1

Q: What about the “Acidic/Basic ratio of kcat/KM values” (PTP1B; [3]) of the same substance?
A: 1500

Q: And the “Acidic/Neutral ratio of kcat/KM values” (PTP1B; [4])?
A: 24

Q: What about the Km (PTPRC) of the same substance?
A: 7 ± 0.9 µM

Q: What about the kcat (PTPRC) of the same substance?
A: 300 ± 20 s⁻¹

Q: What about the “kcat/KM x10^6” value (PTPRC) of the same substance?
A: 43 x10^6 M^−1 s^−1

Q: And the “Acidic/Basic ratio of kcat/KM values” (PTPRC; [3])?
A: 880

Q: What about the “Acidic/Neutral ratio of kcat/KM values” (PTPRC; [4]) of the same substance?
A: 22

Q: What about the Km (PTPRB) of the same substance?
A: 1.8 ± 0.4 µM

Q: And the kcat (PTPRB)?
A: 55 ± 2 s⁻¹

Q: What about the “kcat/KM x10^6” value (PTPRB) of the same substance?
A: 31 x10^6 M^−1 s^−1

Q: And the “Acidic/Basic ratio of kcat/KM values” (PTPRB; [3])?
A: 1100

Q: What about the “Acidic/Neutral ratio of kcat/KM values” (PTPRB; [4]) of the same substance?
A: 14

Q: And the Km (PTP-PEST)?
A: 2.2 ± 0.5 µM

Q: What about the kcat (PTP-PEST) of the same substance?
A: 470 ± 10 s⁻¹

Q: What about the “kcat/KM x10^6” value (PTP-PEST) of the same substance?
A: 220 x10^6 M^−1 s^−1

Q: And the “Acidic/Basic ratio of kcat/KM values” (PTP-PEST; [3])?
A: 150000

Q: What about the “Acidic/Neutral ratio of kcat/KM values” (PTP-PEST; [4]) of the same substance?
A: 1100

Q: With Ac-YRKRFpYRYKF-NH2 as the substance, how does the “kcat/KM x10^6” value (PTPRA; [1]) read?
A: 0.045 x10^6 M^−1 s^−1

Q: What about the “kcat/KM x10^6” value (SHP-1) of the same substance?
A: 0.00023 x10^6 M^−1 s^−1

Q: What about the “kcat/KM x10^6” value (TCPTP; [1]) of the same substance?
A: 0.032 x10^6 M^−1 s^−1

Q: What about the “kcat/KM x10^6” value (PTP1B) of the same substance?
A: 0.037 x10^6 M^−1 s^−1

Q: And the “kcat/KM x10^6” value (PTPRC)?
A: 0.049 x10^6 M^−1 s^−1

Q: And the “kcat/KM x10^6” value (SHP-2)?
A: 0.00015 x10^6 M^−1 s^−1

Q: What about the “kcat/KM x10^6” value (PTPRB) of the same substance?
A: 0.028 x10^6 M^−1 s^−1

Q: And the “kcat/KM x10^6” value (PTP-PEST)?
A: 0.0015 x10^6 M^−1 s^−1
